Measurements published in ChEMBL document CHEMBL3870308, “Repurposing of a drug scaffold: Identification of novel sila analogues of rimonabant as potent antitubercular agents” (Eur J Med Chem, 2016).
≈ marks a conversion by molar mass, not a printed value.

How the values were obtained:
[1] = Selectivity index, ratio of IC50 for human A549 cells to MIC for Mycobacterium tuberculosis H37Rv; type: toxicity, cell-based; conditions: read-out: Ratio IC50
[2] = test system: Mycobacterium tuberculosis; test: Antitubercular activity against Mycobacterium tuberculosis H37Rv assessed as growth inhibition by Alamar-Blue assay; type: functional
[3] = Protein binding human plasma at 150 uM measured after 30 mins by equilibrium dialysis method; type: ADME, cell-free; conditions: read-out: PPB (converted)
Outline: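 Plasma spiked with 5 µL of 150 µM compound per 745 µL. Sampled at 0 h, then incubated 30 min at 37 °C. Rapid equilibrium dialysis of plasma against KH2PO4 buffer pH 7.4 for 4 h at 37 °C with shaking. Both chambers matrix-matched and precipitated with methanol containing tolbutamide internal standard. Analysed by LC-MS/MS.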

[4] = Cytotoxicity against human HepG2 cells measured after 48 hrs by MTT assay; type: toxicity, cell-based
Outline: (§1)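 Cells from ATCC grown in DMEM with 10% FBS at 37 °C in 5% CO2, harvested by trypsinization and seeded at 7500 cells per well. After 18 h, compound added at final 0.1, 1, 10 and 100 µM in triplicate. Plates incubated 48 h, then MTT for 60 min at 37 °C. Formazan dissolved in DMSO and read at 560 nm. Percent growth taken relative to control wells, with dose-response curves. Repeated three times, mean ± SD.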

[5] = Cytotoxicity against mouse RAW cells assessed as reduction in cell viability at =>3 uM measured after 48 hrs by MTT assay; type: toxicity; conditions: read-out: INH
[6] = Cytotoxicity against human A549 cells measured after 48 hrs by MTT assay; type: toxicity, cell-based; outline: as §1
[7] = Metabolic stability in human plasma at 50 uM measured after 60 mins by LC-MS/MS analysis; type: ADME, cell-free; conditions: read-out: Stability
Outline: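 Working solution at 50 µM in acetonitrile:water (1:1), from a 10 mM DMSO stock. 2 µL added to 98 µL of plasma and incubated 60 min at 37 °C. Quenched with methanol containing internal standard, centrifuged, and supernatant analysed by LC-MS/MS.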

[8] = Selectivity index, ratio of IC50 for human HepG2 cells to MIC for Mycobacterium tuberculosis H37Rv; type: toxicity, cell-based; conditions: read-out: Ratio IC50
[9] = test system: Mycobacterium tuberculosis; test: Antimycobacterial activity against Mycobacterium tuberculosis by broth microdilution assay; type: functional
[10] = Cytotoxicity against human THP1 cells assessed as reduction in cell viability at =>3 uM measured after 48 hrs by MTT assay; type: toxicity, cell-based, THP-1; conditions: read-out: INH
[11] = Solubility of the compound at pH 7.4 by HPLC method; type: physicochemical; conditions: buffer
Outline: (§2)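 Compound diluted to a 5 mM DMSO working solution from a 10 mM stock. 5 µL added to 495 µL of buffer at the stated pH. Vortexed 5 min and centrifuged. Supernatant quantified by HPLC.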

[12] = Metabolic stability in mouse liver microsomes at 1 or 50 uM measured after 30 to 60 mins in presence of cofactor by LC-MS/MS analysis; type: ADME
Outline: (§3)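 Stock 10 mM in DMSO, diluted to a 50 µM working solution in acetonitrile:water (1:1). 2 µL of this added to 98 µL of buffer, microsomes and cofactor. Incubated at 37 °C for 15, 30, 45 and 60 min. Stopped with methanol containing internal standard, vortexed and centrifuged. Supernatant analysed by LC-MS/MS.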

[13] = Solubility of the compound at pH 2.2 by HPLC method; type: physicochemical; conditions: buffer; outline: as §2
[14] = Solubility of the compound at pH 1.2 by HPLC method; type: physicochemical; conditions: buffer; outline: as §2
[15] = Solubility of the compound at pH 10.2 by HPLC method; type: physicochemical; conditions: buffer; outline: as §2
[16] = Solubility of the compound at pH 4.5 by HPLC method; type: physicochemical; conditions: buffer; outline: as §2
[17] = Metabolic stability in human liver microsomes at 1 or 50 uM measured after 30 to 60 mins in presence of cofactor by LC-MS/MS analysis; type: ADME; outline: as §3

SMILES	selectivity ratio [1]	MIC [2]	fraction unbound at 0.5 h, 150 µM [3]	IC50 at 48 h [4]	IC50 at 48 h [6]	remaining at 1 h, 50 µM [7]	selectivity ratio [8]	other results
Cc1c(CN2CCN(C)CC2)cc(-c2ccc(Cl)cc2)n1-c1ccc(Cl)cc1	57.2	0.7 µg/mL (≈ 1.69 µM)	0.0077	71 µM	91.5 µM	100%	44.4	cytotoxicity at 48 h [5]: 40 to 60%; MIC [9]: 0.7 to 1.5 µg/mL (≈ 1.69 to 3.62 µM); cytotoxicity at 48 h [10]: 40 to 60%
C[Si]1(C)CCN(NCc2cc(-c3ccc(Cl)cc3)n(-c3ccc(Cl)cc3)n2)CC1	84.2	0.39 µg/mL (≈ 0.875 µM)	0.0069	86.8 µM	73.2 µM	100%	99.8	solubility [11]: 39.8 µM (≈ 17.7 µg/mL); Stability [12]: 100%; solubility [13]: 43.2 µM (≈ 19.2 µg/mL); cytotoxicity at 48 h [5]: 40 to 60%; solubility [14]: 43.1 µM (≈ 19.2 µg/mL); solubility [15]: 38 µM (≈ 16.9 µg/mL); solubility [16]: 44.3 µM (≈ 19.7 µg/mL); cytotoxicity at 48 h [10]: 40 to 60%; Stability [17]: 93.1%
CN(C)CCCNC(=O)c1cc(-c2ccc(Cl)cc2)n(-c2ccc(Cl)cc2)n1		25 µg/mL (≈ 59.9 µM)						
Cc1c(CN2CCN(C)CC2)nn(-c2ccc(Cl)cc2Cl)c1-c1ccc(Cl)cc1	2.9	12.5 µg/mL (≈ 27.8 µM)		85 µM	80.3 µM		3.1	
Cc1c(CN2CC[Si](C)(C)CC2)nn(-c2ccc(Cl)cc2Cl)c1-c1ccc(Cl)cc1	31.9	1.17 µg/mL (≈ 2.44 µM)	0.0005	51.9 µM	54.2 µM	99.2%	30.5	solubility [11]: 1.05 µM (≈ 0.503 µg/mL); Stability [12]: 9.2%; solubility [13]: 40.6 µM (≈ 19.4 µg/mL); cytotoxicity at 48 h [5]: 40 to 60%; solubility [14]: 41 µM (≈ 19.6 µg/mL); solubility [15]: 10.9 µM (≈ 5.24 µg/mL); solubility [16]: 34.2 µM (≈ 16.4 µg/mL); cytotoxicity at 48 h [10]: 40 to 60%; Stability [17]: 18.5%
Cc1c(C(=O)N2CCNCC2)nn(-c2ccc(Cl)cc2Cl)c1-c1ccc(Cl)cc1		25 µg/mL (≈ 55.6 µM)						
C[Si]1(C)CCN(Cc2nn(-c3ccc(Cl)cc3Cl)c(-c3ccc(Cl)cc3)c2CO)CC1	4.92	6.25 µg/mL (≈ 12.6 µM)	0.0004	30.4 µM	61.9 µM	88.1%	2.41	solubility [11]: 5.31 µM (≈ 2.63 µg/mL); Stability [12]: 3.7%; solubility [13]: 42.5 µM (≈ 21 µg/mL); solubility [14]: 44 µM (≈ 21.8 µg/mL); solubility [15]: 2.39 µM (≈ 1.18 µg/mL); solubility [16]: 41.6 µM (≈ 20.6 µg/mL); Stability [17]: 2.1%
Cc1c(C(=O)NCCCN(C)C)nn(-c2ccc(Cl)cc2Cl)c1-c1ccc(Cl)cc1		25 µg/mL (≈ 53.7 µM)						
Clc1ccc(-c2cc(CN3CCCCC3)nn2-c2ccc(Cl)cc2)cc1		1.56 µg/mL (≈ 4.04 µM)	0.0011			91.7%		solubility [11]: 11.4 µM (≈ 4.4 µg/mL); Stability [12]: 26%; solubility [13]: 44.6 µM (≈ 17.2 µg/mL); solubility [14]: 45 µM (≈ 17.4 µg/mL); solubility [15]: 1.49 µM (≈ 0.576 µg/mL); solubility [16]: 43.6 µM (≈ 16.8 µg/mL); Stability [17]: 60.1%
O=C1CCN(Cc2cc(-c3ccc(Cl)cc3)n(-c3ccc(Cl)cc3)n2)CC1		25 µg/mL (≈ 62.5 µM)						
Cc1c(CNCc2ccccc2)nn(-c2ccc(Cl)cc2Cl)c1-c1ccc(Cl)cc1	4.1	6.25 µg/mL (≈ 13.7 µM)		57.4 µM	55.8 µM		4.2	
O=C(c1cc(-c2ccc(Cl)cc2)n(-c2ccc(Cl)cc2)n1)N1CCNCC1		25 µg/mL (≈ 62.3 µM)						
Cc1c(C(=O)NN2CCN(C)CC2)nn(-c2ccc(Cl)cc2Cl)c1-c1ccc(Cl)cc1		25 µg/mL (≈ 52.2 µM)						
Cc1c(CN(C)C)nn(-c2ccc(Cl)cc2Cl)c1-c1ccc(Cl)cc1	3.62	6.25 µg/mL (≈ 15.8 µM)		36.3 µM	57.2 µM		2.3	
C[Si]1(C)CCN(Cc2cc(-c3ccc(Cl)cc3)n(-c3ccc(Cl)cc3)n2)CC1	841	0.031 µg/mL (≈ 0.072 µM)	0.0007	21.4 µM	58.9 µM	100%	306	solubility [11]: 3.72 µM (≈ 1.6 µg/mL); Stability [12]: 6.3%; solubility [13]: 42.3 µM (≈ 18.2 µg/mL); cytotoxicity at 48 h [5]: 40 to 60%; solubility [14]: 43 µM (≈ 18.5 µg/mL); solubility [15]: 1.99 µM (≈ 0.857 µg/mL); solubility [16]: 41.9 µM (≈ 18 µg/mL); cytotoxicity at 48 h [10]: 40 to 60%; Stability [17]: 20.3%
CN(C)C(=O)c1cc(-c2ccc(Cl)cc2)n(-c2ccc(Cl)cc2)n1		25 µg/mL (≈ 69.4 µM)						
CN1CCN(Cc2cc(-c3ccc(Cl)cc3)n(-c3ccc(Cl)cc3)n2)CC1		25 µg/mL (≈ 62.3 µM)						
C[Si]1(C)CCN(C(=O)c2cc(-c3ccc(Cl)cc3)n(-c3ccc(Cl)cc3)n2)CC1	4.85	6.25 µg/mL (≈ 14.1 µM)	0.0001	59 µM	68.3 µM	89.7%	4.18	solubility [11]: 0.05 µM (≈ 0.0222 µg/mL); Stability [12]: 3.9%; solubility [13]: 0.18 µM (≈ 0.08 µg/mL); solubility [14]: 0.16 µM (≈ 0.0711 µg/mL); solubility [15]: 1.28 µM (≈ 0.569 µg/mL); solubility [16]: 0.13 µM (≈ 0.0578 µg/mL); Stability [17]: 2.1%
Cc1c(CN2CCNCC2)nn(-c2ccc(Cl)cc2Cl)c1-c1ccc(Cl)cc1		25 µg/mL (≈ 57.4 µM)						
Cc1c(CN2CCCCC2)nn(-c2ccc(Cl)cc2Cl)c1-c1ccc(Cl)cc1	3.1	12.5 µg/mL (≈ 28.7 µM)		> 100 µM	88.8 µM		> 3.5	
COc1cccc2c1C(=O)c1c(O)c3c(c(O)c1C2=O)C[C@@](O)(C(=O)CO)C[C@@H]3O[C@H]1C[C@H](N)[C@H](O)[C@H](C)O1 [DOXORUBICIN]				5.34 µM	5.32 µM			
NNC(=O)c1ccncc1 [ISONIAZID]		0.3 µg/mL (≈ 2.19 µM)						
Cc1c(C(=O)NN2CCCCC2)nn(-c2ccc(Cl)cc2Cl)c1-c1ccc(Cl)cc1 [RIMONABANT]		25 µg/mL (≈ 53.9 µM)						
